Experimental data: ChEMBL document CHEMBL4414562, “Discovery of the First in Vivo Active Inhibitors of the Soluble Epoxide Hydrolase Phosphatase Domain” (J Med Chem, 2019)
Active and inactive are the calls of the source. The calls are words filed in the database; no cut-off is given here.

Experiments:
Homo sapiens [1] = species: Homo sapiens; test: Inhibition of soluble epoxide hydrolase N-terminal phosphatase domain in human PBMC assessed as reduction in MAG/LPA ratio at 30 uM incubated for 24 hrs by LC-MS/MS analysis
[2] = Half life in Sprague-Dawley rat at 30 mg/kg, po monitored over 8 hrs by LC-MS analysis; type: ADME, organism-based; conditions: in vivo
Outline: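 Male Sprague-Dawley rats (n = 3) given a single oral dose of 30 mg/kg. Plasma compound concentration followed over 8 h. Cmax and half-life derived from the plasma concentration–time profile.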

Rattus norvegicus = test: Inhibition of sEH-P in Sprague-Dawley rat assessed as effect on ratio of sn1-18:2 LPA to corresponding monoacylglycerol species in plasma at 30 mg/kg, po after 8 hrs by LC-MS/MS analysis; type: functional, organism-based
Outline: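 Male Sprague-Dawley rats given a single oral dose of 30 mg/kg or vehicle (n = 3 per group). Plasma collected 8 h later. Epoxy fatty acid/diol ratios and LPA/corresponding MAG ratios quantified by LC−MS/MS.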

[3] = target: T1, Bifunctional epoxide hydrolase 2 (Homo sapiens) (UniProt P34913); test: Induction of stabilization of hexa-His-tagged human soluble epoxide hydrolase C-terminal hydrolase domain expressed in Escherichia coli BL21(DE3) at 50 uM by differential scanning fluorimetry
T1 sequence (whole entry): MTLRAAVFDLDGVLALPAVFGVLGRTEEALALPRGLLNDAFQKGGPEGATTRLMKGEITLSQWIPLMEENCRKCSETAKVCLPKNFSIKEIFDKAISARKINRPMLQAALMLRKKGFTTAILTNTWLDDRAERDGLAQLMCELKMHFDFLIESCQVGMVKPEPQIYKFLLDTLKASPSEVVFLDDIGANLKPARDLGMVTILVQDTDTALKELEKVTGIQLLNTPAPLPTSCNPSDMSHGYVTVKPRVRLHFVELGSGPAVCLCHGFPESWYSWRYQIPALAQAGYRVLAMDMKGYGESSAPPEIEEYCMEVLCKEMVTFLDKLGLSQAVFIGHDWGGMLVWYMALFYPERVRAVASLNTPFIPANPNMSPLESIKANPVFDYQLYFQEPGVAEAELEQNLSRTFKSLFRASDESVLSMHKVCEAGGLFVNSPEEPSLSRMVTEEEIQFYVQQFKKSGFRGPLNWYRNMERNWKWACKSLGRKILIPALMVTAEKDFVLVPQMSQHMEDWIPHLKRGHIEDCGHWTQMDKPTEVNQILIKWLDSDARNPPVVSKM

Homo sapiens [4] = species: Homo sapiens; test: Induction of stabilization of hexa-His-tagged human soluble epoxide hydrolase N-terminal phosphatase domain expressed in Escherichia coli BL21(DE3) at 50 uM by differential scanning fluorimetry

## O=C(O)CCCc1nc(-c2ccc(Cl)c(Cl)c2)c(-c2ccccc2)o1
Homo sapiens [1]
  inhibition: Active
[2]
  t1/2: 7 h
Rattus norvegicus
  inhibition: Active
[3]
  Activity: inactive
Homo sapiens [4]
  Activity: Active
